Test results: ChEMBL document CHEMBL1142319, “New antitumor imidazo[2,1-b]thiazole guanylhydrazones and analogues” (2008)
The source made the active and inactive calls. The rule behind the calls is not given here.

Columns and labels:
HL-60 [1] = test: Effect on cell growth in human HL60 cells assessed as cell number per mL at 2 uM; assay type: functional; parameters: scale not given here
In short: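 HL-60 cells in RPMI 1640 with 10% FBS and 2 mM glutamine, 37 °C, 5% CO2, doubling time about 24 h. Exposed 24 h to 2 µM compound diluted from DMSO into medium. Cells per mL counted with a Coulter counter.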

HL-60 [2] = test: Induction of cell death in human HL60 cells at 2 uM by propidium iodide staining method; assay type: functional
In short: (§1)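 HL-60 cells in RPMI 1640 with 10% FBS and 2 mM glutamine at 37 °C, 5% CO2, exposed for 24 h to compound diluted in medium from DMSO. Cells were counterstained with propidium iodide (5 µg/mL) for plasma membrane integrity and analysed by flow cytometry. The readout is the percentage of PI-positive cells.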

Cancer cell lines [3] = test: Inhibition of human colon cancer cells; assay type: functional; settings: for TGI: read-out: pTGI (converted)
In short: (§2)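 NCI 60-cell-line panel, with results grouped by tissue subpanel. Compounds dissolved in DMSO and tested at five 10-fold dilutions, top concentration 10^-4 M. Values given as -log molar concentration for 50% growth inhibition (pGI50), total growth inhibition (pTGI) and 50% cell kill (pLC50), with subpanel means calculated.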

Leukemia cell = test: Inhibition of human leukemia cells; assay type: functional; settings: for TGI: read-out: pTGI (converted); in short: as §2
Cancer cell lines [4] = test: Inhibition of human non-small cell lung cancer cells; assay type: functional; settings: for TGI: read-out: pTGI (converted); in short: as §2
Cancer cell lines [5] = test: Inhibition of human CNS cancer cells; assay type: functional; settings: for TGI: read-out: pTGI (converted); in short: as §2
Melanoma cell = test: Inhibition of human melanoma cells; assay type: functional; settings: for TGI: read-out: pTGI (converted); in short: as §2
Cancer cell lines [6] = test: Inhibition of human ovarian cancer cells; assay type: functional; settings: for TGI: read-out: pTGI (converted); in short: as §2
Cancer cell lines [7] = test: Inhibition of human renal cancer cells; assay type: functional; settings: for TGI: read-out: pTGI (converted); in short: as §2
Cancer cell lines [8] = test: Inhibition of human prostate cancer cells; assay type: functional; settings: for TGI: read-out: pTGI (converted); in short: as §2
Cancer cell lines [9] = test: Inhibition of human breast cancer cells; assay type: functional; settings: for TGI: read-out: pTGI (converted); in short: as §2
HL-60 [10] = test: Cell cycle arrest in human HL60 cells assessed as accumulation at G0/G1 phase at 2 uM; assay type: functional
In short: (§3)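 HL-60 cells kept in RPMI 1640 with 10% FBS and 2 mM glutamine at 37 °C, 5% CO2. Treated 24 h at 2 µM from DMSO stock diluted in medium. Cells fixed in cold 70% ethanol and stained with propidium iodide 50 µg/mL plus RNAase 10 µg/mL for 30 min. DNA profiles read by flow cytometry on ≥10 000 cells, and phase percentages calculated.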

HL-60 [11] = test: Cell cycle arrest in human HL60 cells assessed as accumulation at S phase at 2 uM; assay type: functional; in short: as §3
HL-60 [12] = test: Cell cycle arrest in human HL60 cells assessed as accumulation at G2/M phase at 2 uM; assay type: functional; in short: as §3
[13] = target: T1, S-adenosylmethionine decarboxylase proenzyme (Homo sapiens) (UniProt P17707); test: Inhibition of human S-adenosyl methionine decarboxylase in HL60 cells at 1 to 100 uM; assay type: cell-based; settings: HL-60
T1 sequence (whole entry): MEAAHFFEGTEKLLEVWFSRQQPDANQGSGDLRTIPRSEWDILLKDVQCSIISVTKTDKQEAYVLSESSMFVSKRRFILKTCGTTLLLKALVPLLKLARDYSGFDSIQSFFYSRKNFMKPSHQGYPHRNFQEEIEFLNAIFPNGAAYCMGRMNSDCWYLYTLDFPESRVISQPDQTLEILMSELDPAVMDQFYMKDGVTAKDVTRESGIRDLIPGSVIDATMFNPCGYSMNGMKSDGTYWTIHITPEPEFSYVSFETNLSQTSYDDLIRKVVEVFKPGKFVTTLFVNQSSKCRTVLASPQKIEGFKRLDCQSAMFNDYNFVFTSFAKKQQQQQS

HL-60 [14] = test: Induction of apoptosis in human HL60 cells assessed as caspase activity after 4 hrs; assay type: functional, cell-based
In short: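 HL-60 cells treated 4 h across a range of concentrations. DEVD-cleaving caspase (DEVDase) activity measured fluorimetrically in cell extracts. One typical experiment shown, repeated at least twice.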

HL-60 [15] = test: Induction of cell death in human HL60 cells assessed as LDH release at 5 uM after 24 hrs; assay type: functional, cell-based
In short: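 HL-60 cells exposed 24 h to 5 µM. Medium aliquots collected and LDH activity determined spectrophotometrically from NADH at 340 nm. One typical experiment shown, repeated at least twice.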

HL-60 [16] = test: Induction of apoptosis in human HL60 cells assessed as chromatin condensation at 5 uM after 3 hrs; assay type: functional, cell-based
In short: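 HL-60 cells on glass coverslips treated 3 h with 5 µM. Cells fixed in 4% paraformaldehyde in PBS and stained with Hoechst 0.1 µg/mL. Nuclear morphology (chromatin condensation, apoptotic bodies) scored by fluorescence microscopy. Experiment repeated at least twice.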

HL-60 [17] = test: Disruption of mitochondrial membrane potential in human HL60 cells at 5 uM after 1 hr; assay type: functional, cell-based
In short: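 HL-60 cells exposed to 5 µM for 1 h, then loaded with 40 nM DiOC6 for 40 min at 1 × 10⁶ cells/mL, 37 °C, in the dark. Mitochondrial membrane potential read by flow cytometry. Mean ± SEM of triplicate determinations.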

HL-60 [18] = test: Increase in peroxide formation in human HL60 cells at 5 uM after 3 hrs; assay type: functional, cell-based
In short: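 Intracellular peroxides measured in HL-60 cells after 3 h at 5 µM. Cells incubated with 5 µM DCF-DA for 30 min at 37 °C, then read by flow cytometry. Mean ± SEM of triplicates.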

HL-60 [19] = test: Effect on energy metabolism assessed as increase in AMP/ATP ratio in human HL60 cells at 5 uM after 3 hrs; assay type: functional, cell-based
In short: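 HL-60 cells treated 3 h with 5 µM. Adenine nucleotide levels measured and the AMP/ATP ratio calculated from them. Mean ± SEM of triplicate determinations.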

HL-60 [20] = test: Effect on cell growth in human HL60 cells assessed as cell number per mL at 10 uM; assay type: functional
In short: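 HL-60 cells grown in RPMI 1640 with 10% FBS and 2 mM glutamine at 37 °C, 5% CO2 (doubling time about 24 h). Compound was taken from a DMSO stock, diluted in medium and applied for 24 h. Growth was assessed by Coulter cell counting, reported as cells/mL.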

HL-60 [21] = test: Induction of cell death in human HL60 cells at 10 uM by propidium iodide staining method; assay type: functional; in short: as §1
HL-60 [22] = test: Cell cycle arrest in human HL60 cells assessed as accumulation at G0/G1 phase at 10 uM; assay type: functional
In short: (§4)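 HL-60 cells growing exponentially in RPMI 1640 with 10% FBS and 2 mM glutamine at 37 °C under 5% CO2. Compound was dissolved in DMSO, diluted in medium and applied for 24 h. Cells were fixed in cold 70% ethanol and stained with 50 µg/mL propidium iodide plus 10 µg/mL RNase for 30 min. DNA content was read by flow cytometry (≥10,000 cells) and the percentage of cells in each phase calculated.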

HL-60 [23] = test: Cell cycle arrest in human HL60 cells assessed as accumulation at S phase at 10 uM; assay type: functional; in short: as §4
HL-60 [24] = test: Cell cycle arrest in human HL60 cells assessed as accumulation at G2/M phase at 10 uM; assay type: functional; in short: as §4

SMILES | Activity (HL-60 [1]) | Activity (HL-60 [2]) [%] | GI50 (Cancer cell lines [3]) [µM] | TGI (Cancer cell lines [3]) [µM] | GI50 (Leukemia cell) [µM] | GI50 (Cancer cell lines [4]) [µM] | TGI (Cancer cell lines [4]) [µM] | GI50 (Cancer cell lines [5]) [µM] | TGI (Cancer cell lines [5]) [µM] | GI50 (Melanoma cell) [µM] | TGI (Melanoma cell) [µM] | GI50 (Cancer cell lines [6]) [µM] | TGI (Cancer cell lines [6]) [µM] | GI50 (Cancer cell lines [7]) [µM] | TGI (Cancer cell lines [7]) [µM] | GI50 (Cancer cell lines [8]) [µM] | TGI (Cancer cell lines [8]) [µM] | GI50 (Cancer cell lines [9]) [µM] | TGI (Cancer cell lines [9]) [µM] | Activity (HL-60 [10]) [%] | other results
Cc1cn2c(/C=N/NC(=N)NN)c(-c3ccc(Cl)c([N+](=O)[O-])c3)nc2s1 | 760 | 7.8 | 0.955 | 2.09 | 6.31 | 2.4 | 9.77 | 1.12 | 2.95 | 1.82 | 4.57 | 1.29 | 3.72 | 3.24 | 8.51 | 3.39 | 9.55 | 1.55 | 5.37 | 35 | Activity (HL-60 [11]): 51.9%; Activity (HL-60 [12]): 13.1%
COc1cc([N+](=O)[O-])c(OC)cc1-c1nc2sc(Cl)cn2c1/C=N\NC1=NCCN1 | 485 | 22 | 0.501 | 2.95 | 2.63 | 0.933 | 4.79 | 0.646 | 2.09 | 1.26 | 3.89 | 0.741 | 1.86 | 1.35 | 3.39 | 0.759 | 1.15 | 1.82 | 42.7 | 33.1 | Activity [13]: Active; Activity (HL-60 [14]): Dose-dependent effect; Activity (HL-60 [15]): Active; Activity (HL-60 [16]): Active; Activity (HL-60 [17]): Active; Activity (HL-60 [18]): Active; Activity (HL-60 [19]): Active; Activity (HL-60 [11]): 51.9%; Activity (HL-60 [12]): 15.1%
CC(/C=N/NC(=N)N)=N\NC(=N)N [MITOGUAZONE] | – | – | 12.6 | 501 | 7.94 | 25.1 | 316 | 20 | 251 | 39.8 | 316 | 15.8 | 316 | 20 | 501 | 100 | 1580 | 15.8 | 316 | – | Activity (HL-60 [20]): 702; Activity (HL-60 [21]): 5.2%; TGI (Leukemia cell): 631 µM; Activity (HL-60 [22]): 43.6%; Activity (HL-60 [23]): 40.9%; Activity (HL-60 [24]): 15.5%
Cc1cn2c(/C=N/NC3=NCCN3)c(-c3ccc(Cl)c([N+](=O)[O-])c3)nc2s1 | 780 | 11.9 | 1.2 | 10 | 0.676 | 1.55 | 6.03 | 1.07 | 4.27 | 0.977 | 2.4 | 1.41 | 3.39 | 1.45 | 3.72 | 1.15 | 2.95 | 1.82 | 7.59 | 31.3 | TGI (Leukemia cell): 6.17 µM; Activity (HL-60 [11]): 53.7%; Activity (HL-60 [12]): 15%
Cc1nn2c(/C=N/NC(=N)N)c(-c3ccc(Cl)c([N+](=O)[O-])c3)nc2s1 | 410 | 31 | 0.646 | 2.82 | 0.575 | 3.31 | 11.5 | 1.23 | 9.77 | 1.45 | 2.95 | 1.48 | 4.27 | 1.23 | 3.63 | 1.1 | 2.63 | 1.02 | 6.92 | 29.9 | Activity [13]: Active; Activity (HL-60 [14]): Dose-dependent effect; Activity (HL-60 [15]): Active; Activity (HL-60 [16]): Active; Activity (HL-60 [17]): Active; Activity (HL-60 [18]): Active; Activity (HL-60 [19]): Active; TGI (Leukemia cell): 3.63 µM; Activity (HL-60 [11]): 53.6%; Activity (HL-60 [12]): 16.5%
Cc1cn2c(/C=N/NC(=N)N)c(-c3cc(Cl)sc3Cl)nc2s1 | 750 | 7.4 | 1.02 | 3.98 | 0.891 | 1.1 | 3.63 | 1.12 | 4.37 | 1.05 | 3.09 | 1.02 | 2.34 | 1.23 | 3.02 | 0.794 | 1.48 | 1.23 | 2.63 | 35.3 | TGI (Leukemia cell): 1.78 µM; Activity (HL-60 [11]): 50%; Activity (HL-60 [12]): 14.7%
